Source: ChEMBL document CHEMBL4715745, “Synthesis and biological evaluation of novel FK228 analogues as potential isoform selective HDAC inhibitors” (Eur J Med Chem, 2016)

tested on: MKN-28; assay: Growth inhibition of human MKN-28 cells measured after 48 hrs by sulforhodamine B assay; assay type: functional; details: not given
Outline: (§1)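 Panel of 39 human cancer cell lines tested at the Japanese Foundation for Cancer Research. Five concentrations per compound, spanning 10⁻¹¹–10⁻⁷ M, 10⁻¹⁰–10⁻⁶ M or 10⁻⁸–10⁻⁴ M, were used to build dose-response curves. GI₅₀ is the concentration giving 50% growth inhibition relative to control.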

| GI50 | Structure (SMILES) |
| --- | --- |
| 1800 nM | CC(C)C[C@@H]1NC(=O)[C@H]2CSSCC/C=C/[C@H](CC(=O)N[C@H](C(C)C)C(=O)N2)OC(=O)CNC1=O |

tested on: HT-29; assay: Growth inhibition of human HT-29 cells measured after 48 hrs by sulforhodamine B assay; assay type: functional; details: not given; outline: as §1

| GI50 | Structure (SMILES) |
| --- | --- |
| 690 nM | CC(C)C[C@@H]1NC(=O)[C@H]2CSSCC/C=C/[C@H](CC(=O)N[C@H](C(C)C)C(=O)N2)OC(=O)CNC1=O |

tested on: SNB-78; assay: Growth inhibition of human SNB-78 cells measured after 48 hrs by sulforhodamine B assay; assay type: functional; details: not given; outline: as §1

| Structure (SMILES) | GI50 |
| --- | --- |
| CC(C)C[C@@H]1NC(=O)[C@H]2CSSCC/C=C/[C@H](CC(=O)N[C@H](C(C)C)C(=O)N2)OC(=O)CNC1=O | 1800 nM |

tested on: OVCAR-8; assay: Growth inhibition of human OVCAR-8 cells measured after 48 hrs by sulforhodamine B assay; assay type: functional; details: not given; outline: as §1

| GI50 | Structure (SMILES) |
| --- | --- |
| 1500 nM | CC(C)C[C@@H]1NC(=O)[C@H]2CSSCC/C=C/[C@H](CC(=O)N[C@H](C(C)C)C(=O)N2)OC(=O)CNC1=O |

tested on: NCI-H23; assay: Growth inhibition of human NCI-H23 cells measured after 48 hrs by sulforhodamine B assay; assay type: functional; details: not given; outline: as §1

| GI50 | Structure (SMILES) |
| --- | --- |
| 1200 nM | CC(C)C[C@@H]1NC(=O)[C@H]2CSSCC/C=C/[C@H](CC(=O)N[C@H](C(C)C)C(=O)N2)OC(=O)CNC1=O |

tested on: OVCAR-3; assay: Growth inhibition of human OVCAR-3 cells measured after 48 hrs by sulforhodamine B assay; assay type: functional; details: not given; outline: as §1

| GI50 | Structure (SMILES) |
| --- | --- |
| 1500 nM | CC(C)C[C@@H]1NC(=O)[C@H]2CSSCC/C=C/[C@H](CC(=O)N[C@H](C(C)C)C(=O)N2)OC(=O)CNC1=O |

tested on: not listed separately; assay: Growth inhibition of human HBC5 cells measured after 48 hrs by sulforhodamine B assay; assay type: functional; details: not given; outline: as §1

| Structure (SMILES) | GI50 |
| --- | --- |
| CC(C)C[C@@H]1NC(=O)[C@H]2CSSCC/C=C/[C@H](CC(=O)N[C@H](C(C)C)C(=O)N2)OC(=O)CNC1=O | 1700 nM |

tested on: MCF7; assay: Growth inhibition of human MCF7 cells measured after 48 hrs by sulforhodamine B assay; assay type: functional; details: not given; outline: as §1

| GI50 | Structure (SMILES) |
| --- | --- |
| 1600 nM | CC(C)C[C@@H]1NC(=O)[C@H]2CSSCC/C=C/[C@H](CC(=O)N[C@H](C(C)C)C(=O)N2)OC(=O)CNC1=O |

tested on: MDA-MB-231; assay: Growth inhibition of human MDA-MB-231 cells measured after 48 hrs by sulforhodamine B assay; assay type: functional; details: not given; outline: as §1

| GI50 | Structure (SMILES) |
| --- | --- |
| 1200 nM | CC(C)C[C@@H]1NC(=O)[C@H]2CSSCC/C=C/[C@H](CC(=O)N[C@H](C(C)C)C(=O)N2)OC(=O)CNC1=O |

tested on: OVCAR-5; assay: Growth inhibition of human OVCAR-5 cells measured after 48 hrs by sulforhodamine B assay; assay type: functional; details: not given; outline: as §1

| GI50 | Structure (SMILES) |
| --- | --- |
| 1200 nM | CC(C)C[C@@H]1NC(=O)[C@H]2CSSCC/C=C/[C@H](CC(=O)N[C@H](C(C)C)C(=O)N2)OC(=O)CNC1=O |

tested on: St-4; assay: Growth inhibition of human St-4 cells measured after 48 hrs by sulforhodamine B assay; assay type: functional; details: not given; outline: as §1

| Structure (SMILES) | GI50 |
| --- | --- |
| CC(C)C[C@@H]1NC(=O)[C@H]2CSSCC/C=C/[C@H](CC(=O)N[C@H](C(C)C)C(=O)N2)OC(=O)CNC1=O | 2100 nM |

tested on: not listed separately; assay: Growth inhibition of human BSY1 cells measured after 48 hrs by sulforhodamine B assay; assay type: functional; details: BSY-1; outline: as §1

| Structure (SMILES) | GI50 |
| --- | --- |
| CC(C)C[C@@H]1NC(=O)[C@H]2CSSCC/C=C/[C@H](CC(=O)N[C@H](C(C)C)C(=O)N2)OC(=O)CNC1=O | 1500 nM |

tested on: MKN-45; assay: Growth inhibition of human MKN-45 cells measured after 48 hrs by sulforhodamine B assay; assay type: functional; details: not given; outline: as §1

| GI50 | Structure (SMILES) |
| --- | --- |
| 2200 nM | CC(C)C[C@@H]1NC(=O)[C@H]2CSSCC/C=C/[C@H](CC(=O)N[C@H](C(C)C)C(=O)N2)OC(=O)CNC1=O |

tested on: not listed separately; assay: Selectivity index, ratio of IC50 for mouse HDAC6 expressed in 293T cells to IC50 for human HDAC1 expressed in 293T cells using Ac-KGLGK(Ac)-MCA as substrate incubated for 30 mins in presence of 0.1 mM DTT by fluorescence plate reader assay; details: 0.5 h
Outline: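 Ratio of HDAC6 IC₅₀ to HDAC1 IC₅₀, taken as selectivity for class I HDAC1 over class II HDAC6. Both enzyme assays were run in the presence of 0.1 mM DTT.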

| Structure (SMILES) | Ratio IC50 |
| --- | --- |
| CC(C)C[C@@H]1NC(=O)[C@H]2CSSCC/C=C/[C@H](CC(=O)N[C@H](C(C)C)C(=O)N2)OC(=O)CNC1=O | 198 |

tested on: MKN-74; assay: Growth inhibition of human MKN-74 cells measured after 48 hrs by sulforhodamine B assay; assay type: functional; details: not given; outline: as §1

| GI50 | Structure (SMILES) |
| --- | --- |
| 1500 nM | CC(C)C[C@@H]1NC(=O)[C@H]2CSSCC/C=C/[C@H](CC(=O)N[C@H](C(C)C)C(=O)N2)OC(=O)CNC1=O |

tested on: SF-539; assay: Growth inhibition of human SF-539 cells measured after 48 hrs by sulforhodamine B assay; assay type: functional; details: not given; outline: as §1

| Structure (SMILES) | GI50 |
| --- | --- |
| CC(C)C[C@@H]1NC(=O)[C@H]2CSSCC/C=C/[C@H](CC(=O)N[C@H](C(C)C)C(=O)N2)OC(=O)CNC1=O | 1500 nM |

tested on: HCT-15; assay: Growth inhibition of human HCT-15 cells measured after 48 hrs by sulforhodamine B assay; assay type: functional; details: not given; outline: as §1

| GI50 | Structure (SMILES) |
| --- | --- |
| 17000 nM | CC(C)C[C@@H]1NC(=O)[C@H]2CSSCC/C=C/[C@H](CC(=O)N[C@H](C(C)C)C(=O)N2)OC(=O)CNC1=O |

tested on: NCI-H522; assay: Growth inhibition of human NCI-H522 cells measured after 48 hrs by sulforhodamine B assay; assay type: functional; details: not given; outline: as §1

| GI50 | Structure (SMILES) |
| --- | --- |
| 200 nM | CC(C)C[C@@H]1NC(=O)[C@H]2CSSCC/C=C/[C@H](CC(=O)N[C@H](C(C)C)C(=O)N2)OC(=O)CNC1=O |

tested on: OVCAR-4; assay: Growth inhibition of human OVCAR-4 cells measured after 48 hrs by sulforhodamine B assay; assay type: functional; details: not given; outline: as §1

| GI50 | Structure (SMILES) |
| --- | --- |
| 1600 nM | CC(C)C[C@@H]1NC(=O)[C@H]2CSSCC/C=C/[C@H](CC(=O)N[C@H](C(C)C)C(=O)N2)OC(=O)CNC1=O |

tested on: MKN-7; assay: Growth inhibition of human MKN-7 cells measured after 48 hrs by sulforhodamine B assay; assay type: functional; details: not given; outline: as §1

| GI50 | Structure (SMILES) |
| --- | --- |
| 1800 nM | CC(C)C[C@@H]1NC(=O)[C@H]2CSSCC/C=C/[C@H](CC(=O)N[C@H](C(C)C)C(=O)N2)OC(=O)CNC1=O |

tested on: LOX IMVI; assay: Growth inhibition of human LOX IMVI cells measured after 48 hrs by sulforhodamine B assay; assay type: functional; details: not given; outline: as §1

| Structure (SMILES) | GI50 |
| --- | --- |
| CC(C)C[C@@H]1NC(=O)[C@H]2CSSCC/C=C/[C@H](CC(=O)N[C@H](C(C)C)C(=O)N2)OC(=O)CNC1=O | 180 nM |
